Measured values from ChEMBL document CHEMBL4270631, “Design, synthesis and in vitro anti-Zika virus evaluation of novel Sinefungin derivatives” (Eur J Med Chem, 2018).

Columns and labels:
Zika virus [1] = assay: Antiviral activity against Zika virus SMGC infected in BHK cells assessed as inhibition of virus induced cytopathic effect after 8 days by CellTiter-Glo luminescent cell viability assay; type: functional, organism-based; conditions: 192 h
In short: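 BHK cells seeded at 5,000/well in DMEM with 10% FBS and P/S, 24 h at 37°C, 5% CO₂, then switched to maintenance medium (DMEM, 2% FBS, P/S). Vero-grown ZIKV diluted to 100TCID₅₀ added with compounds in 3-fold dilutions from 50 μM; incubated 8 days until 100% CPE; viability read by CellTiter-Glo luminescence; IC50 calculated from curves.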

[2] = Cytotoxicity against BHK cells after 8 days by CellTiter-Glo assay; type: cell-based, Mesocricetus auratus; conditions: hamster
In short: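 BHK cells seeded at 5,000/well, allowed 24 h recovery, then given maintenance medium (DMEM, 2% FBS, P/S) containing compound in 3-fold dilutions from 200 μM to 0.09 μM, or drug-free. Viability read by CellTiter-Glo luminescence after 8 days' exposure; CC50 calculated from curves.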

[3] = Selectivity index, ratio of CC50 for BHK cells to IC50 for Zika virus SMGC infected in BHK cells; type: toxicity, cell-based; conditions: hamster, BHK cells infected with Zika virus SMGC, read-out: Ratio CC50/IC50
In short: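 Ratio of CC50 from 8-day CellTiter-Glo viability of uninfected BHK cells (compound 200–0.09 μM) to IC50 from 8-day protection of BHK cells against 100TCID₅₀ ZIKV-induced CPE (compound from 50 μM, 3-fold dilutions), both in DMEM with 2% FBS.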

Zika virus [4] = assay: Potency index, ratio of EPZ004777 IC50 to test compound IC50 for Zika virus SMGC infected in BHK cells; type: functional
[5] = Inhibition of recombinant N-terminal GST-tagged Dengue virus 3 NS5 N7-MTase activity expressed in Escherichia coli BL21 by scintillation proximity assay; set-up: species or system dengue virus type 3
[6] = Inhibition of recombinant N-terminal GST-tagged Dengue virus 3 2'-O-MTase activity expressed in Escherichia coli BL21 by scintillation proximity assay; set-up: species or system dengue virus type 3
[7] = Inhibition of recombinant N-terminal GST-tagged Dengue virus 3 NS5 N7-MTase F133A mutant expressed in Escherichia coli BL21 by scintillation proximity assay; set-up: species or system dengue virus type 3
[8] = Inhibition of recombinant N-terminal GST-tagged Dengue virus 3 2'-O-MTase F133A mutant expressed in Escherichia coli BL21 by scintillation proximity assay; set-up: species or system dengue virus type 3
[9] = target: DNA (cytosine-5)-methyltransferase 1 (Homo sapiens, UniProt P26358); assay: Inhibition of human DNMT1A using double-stranded hemi-DNA oligonucleotide as substrate measured after 40 mins by [3H]methyl incorporation assay
Chain of DNA (cytosine-5)-methyltransferase 1 (P26358 whole entry, the tested form may be a part): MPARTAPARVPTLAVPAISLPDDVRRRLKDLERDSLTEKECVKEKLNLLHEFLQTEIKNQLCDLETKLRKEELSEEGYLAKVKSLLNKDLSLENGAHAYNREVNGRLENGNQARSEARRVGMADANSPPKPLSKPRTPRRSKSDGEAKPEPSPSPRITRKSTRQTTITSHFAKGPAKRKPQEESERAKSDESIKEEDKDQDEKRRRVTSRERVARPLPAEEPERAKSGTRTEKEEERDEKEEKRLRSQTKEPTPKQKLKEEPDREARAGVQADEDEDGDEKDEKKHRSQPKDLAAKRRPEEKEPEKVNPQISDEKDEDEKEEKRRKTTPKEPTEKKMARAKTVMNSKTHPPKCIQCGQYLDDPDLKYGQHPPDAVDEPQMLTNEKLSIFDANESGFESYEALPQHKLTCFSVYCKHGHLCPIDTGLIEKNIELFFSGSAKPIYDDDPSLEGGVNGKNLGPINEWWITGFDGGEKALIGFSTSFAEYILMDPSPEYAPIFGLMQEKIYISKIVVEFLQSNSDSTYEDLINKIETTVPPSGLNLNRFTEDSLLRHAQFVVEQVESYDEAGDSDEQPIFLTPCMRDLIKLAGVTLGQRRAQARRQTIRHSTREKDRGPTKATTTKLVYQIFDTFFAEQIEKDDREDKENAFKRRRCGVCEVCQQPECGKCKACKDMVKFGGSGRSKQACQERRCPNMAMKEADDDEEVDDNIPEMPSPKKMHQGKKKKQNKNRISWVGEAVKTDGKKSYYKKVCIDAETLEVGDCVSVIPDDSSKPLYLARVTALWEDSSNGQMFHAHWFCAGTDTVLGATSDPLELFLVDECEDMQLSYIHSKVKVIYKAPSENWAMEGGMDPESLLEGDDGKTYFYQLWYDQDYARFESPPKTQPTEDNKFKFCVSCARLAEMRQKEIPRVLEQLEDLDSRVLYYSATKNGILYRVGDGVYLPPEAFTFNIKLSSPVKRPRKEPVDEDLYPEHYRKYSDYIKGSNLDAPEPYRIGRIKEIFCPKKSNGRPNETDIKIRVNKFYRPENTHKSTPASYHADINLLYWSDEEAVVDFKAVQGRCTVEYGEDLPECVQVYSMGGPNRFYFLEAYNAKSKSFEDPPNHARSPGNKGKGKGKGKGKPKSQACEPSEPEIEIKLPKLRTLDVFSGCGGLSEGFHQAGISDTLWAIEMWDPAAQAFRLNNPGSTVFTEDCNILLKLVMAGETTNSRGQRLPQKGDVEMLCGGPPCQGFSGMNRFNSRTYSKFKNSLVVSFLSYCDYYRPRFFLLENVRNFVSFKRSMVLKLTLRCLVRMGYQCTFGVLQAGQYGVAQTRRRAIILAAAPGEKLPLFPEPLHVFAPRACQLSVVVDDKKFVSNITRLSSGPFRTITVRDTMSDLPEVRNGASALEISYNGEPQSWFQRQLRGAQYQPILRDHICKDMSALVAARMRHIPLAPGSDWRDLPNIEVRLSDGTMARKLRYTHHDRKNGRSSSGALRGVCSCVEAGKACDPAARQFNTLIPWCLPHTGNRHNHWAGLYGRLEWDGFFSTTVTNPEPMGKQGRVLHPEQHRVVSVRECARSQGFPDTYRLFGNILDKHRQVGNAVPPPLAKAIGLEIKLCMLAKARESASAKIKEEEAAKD

[10] = target: mRNA cap guanine-N(7) methyltransferase (Homo sapiens, UniProt O43148); assay: Inhibition of recombinant human N-terminal His-tagged RNMT (1 to 476 residues) expressed in Escherichia coli BL21 using 5'-GpppAGAACCUG-biotin-TEG-3 as substrate after 10 mins by [3H]methyl incorporation assay
Chain of mRNA cap guanine-N(7) methyltransferase (O43148 whole entry, the tested form may be a part): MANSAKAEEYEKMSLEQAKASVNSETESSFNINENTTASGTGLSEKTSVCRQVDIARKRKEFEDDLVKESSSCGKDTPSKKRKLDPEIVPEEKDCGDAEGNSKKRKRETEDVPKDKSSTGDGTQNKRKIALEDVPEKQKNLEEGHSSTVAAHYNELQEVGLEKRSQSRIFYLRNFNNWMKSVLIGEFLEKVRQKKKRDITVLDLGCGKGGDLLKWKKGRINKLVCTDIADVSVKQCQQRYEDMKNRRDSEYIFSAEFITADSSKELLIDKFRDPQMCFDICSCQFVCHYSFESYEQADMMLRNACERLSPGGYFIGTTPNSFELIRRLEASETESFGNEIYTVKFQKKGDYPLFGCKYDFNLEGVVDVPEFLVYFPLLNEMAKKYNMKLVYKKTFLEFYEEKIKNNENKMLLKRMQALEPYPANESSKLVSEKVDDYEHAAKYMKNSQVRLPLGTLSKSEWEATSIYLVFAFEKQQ

Row | Structure (SMILES) | IC50 (Zika virus [1]) [µM] | CC50 at 192 h [2] [µM] | selectivity ratio [3] | other results
1 | CC(C)N(CCCNC(=O)Nc1ccc(F)cc1)C[C@H]1O[C@@H](n2cnc3c(NCc4cccc(F)c4)ncnc32)[C@H](O)[C@@H]1O | > 50 |  |  | 
2 | CC(C)N(CCCNC(=O)Nc1ccc(C(C)(C)C)cc1)C[C@H]1O[C@@H](n2ccc3c(N)ncnc32)[C@H](O)[C@@H]1O | 35.2 | > 200 | > 5.68 | 
3 | CC(C)N(CCCN)C[C@H]1O[C@@H](n2cnc3c(NCc4cccc(Cl)c4)ncnc32)[C@H](O)[C@@H]1O | > 50 |  |  | 
4 | CC(C)N(CCCNC(=O)Nc1ccc(F)cc1)C[C@H]1O[C@@H](n2cnc3c(NCc4cccc(Cl)c4)ncnc32)[C@H](O)[C@@H]1O | 15.3 | 20 | 1.31 | 
5 | CC(C)N(CCCNC(=O)NC(C)(C)C)C[C@H]1O[C@@H](n2cnc3c(NCc4cccc(F)c4)ncnc32)[C@H](O)[C@@H]1O | > 50 |  |  | 
6 | Cc1ccc(NC(=O)NCCCN(C[C@H]2O[C@@H](n3cnc4c(NCc5cccc(F)c5)ncnc43)[C@H](O)[C@@H]2O)C(C)C)cc1 | > 50 |  |  | 
7 | CC(C)N(CCCNC(=O)NC1CCCCC1)C[C@H]1O[C@@H](n2cnc3c(NCc4cccc(F)c4)ncnc32)[C@H](O)[C@@H]1O | > 50 |  |  | 
8 | COc1ccc(NC(=O)NCCCN(C[C@H]2O[C@@H](n3cnc4c(NCc5cccc(Cl)c5)ncnc43)[C@H](O)[C@@H]2O)C(C)C)cc1 | > 50 |  |  | 
9 | COc1ccc(NC(=O)NCCCN(C[C@H]2O[C@@H](n3cnc4c(NCc5cccc(F)c5)ncnc43)[C@H](O)[C@@H]2O)C(C)C)cc1 | > 50 |  |  | 
10 | Nc1ncnc2c1ncn2[C@@H]1O[C@H](C[C@@H](N)CC[C@H](N)C(=O)O)[C@@H](O)[C@H]1O [SINEFUNGIN] | > 50 |  |  | 
11 | Cc1ccc(NC(=O)NCCCN(C[C@H]2O[C@@H](n3cnc4c(NCc5cccc(Cl)c5)ncnc43)[C@H](O)[C@@H]2O)C(C)C)cc1 | 5.8 | 19.1 | 3.29 | Ratio IC50 (Zika virus [4]): 5 - 7.7
12 | CC(C)N(CCCNC(=O)Nc1cccc(C(F)(F)F)c1)C[C@H]1O[C@@H](n2cnc3c(NCc4cccc(F)c4)ncnc32)[C@H](O)[C@@H]1O | 6.99 | 12.9 | 1.84 | Ratio IC50 (Zika virus [4]): 5 - 7.7
13 | CC(C)NC[C@H]1O[C@@H](n2cnc3c(NCc4cccc(Cl)c4)ncnc32)[C@H](O)[C@@H]1O | 6.33 | 29.4 | 4.64 | 
14 | CC(C)N(CCCO)C[C@H]1O[C@@H](n2cnc3c(NCc4cccc(Cl)c4)ncnc32)[C@H](O)[C@@H]1O | 27.5 | 70.6 | 2.57 | 
15 | CC(C)N(CCCN)C[C@H]1O[C@@H](n2cnc3c(NCc4cccc(F)c4)ncnc32)[C@H](O)[C@@H]1O | > 50 |  |  | 
16 | CC(C)N(CCCNC(=O)Nc1cccc(C(F)(F)F)c1)C[C@H]1O[C@@H](n2cnc3c(NCc4cccc(Cl)c4)ncnc32)[C@H](O)[C@@H]1O | 4.56 | 5.88 | 1.29 | Ratio IC50 (Zika virus [4]): 5 - 7.7
17 | CC(C)N(CCCNC(=O)Nc1ccc(C(F)(F)F)cc1)C[C@H]1O[C@@H](n2cnc3c(NCc4cccc(Cl)c4)ncnc32)[C@H](O)[C@@H]1O |  | 6.35 |  | 
18 | COC(=O)CCN(C[C@H]1O[C@@H](n2cnc3c(NCc4cccc(Cl)c4)ncnc32)[C@H](O)[C@@H]1O)C(C)C | > 50 |  |  | 
19 | CC(C)N(CCCNC(=O)NC1CCCCC1)C[C@H]1O[C@@H](n2cnc3c(NCc4cccc(Cl)c4)ncnc32)[C@H](O)[C@@H]1O | 12.2 | 57.6 | 4.7 | 
20 | CC(C)N(CCCNC(=O)NC(C)(C)C)C[C@H]1O[C@@H](n2cnc3c(NCc4cccc(Cl)c4)ncnc32)[C@H](O)[C@@H]1O | 20.6 | 58.5 | 2.84 | 
21 | N[C@@H](CCSC[C@H]1O[C@@H](n2cnc3c(NCc4cccc(Cl)c4)ncnc32)[C@H](O)[C@@H]1O)C(=O)O |  |  |  | Ki [5]: 2 to 240 nM; Ki [6]: 2 to 240 nM; Ki [7]: 44 to 5680 nM; Ki [8]: 44 to 5680 nM; Ki [9]: > 50 µM; Ki [10]: > 50 µM
22 | COC(=O)CCN(C[C@H]1O[C@@H](n2cnc3c(NCc4cccc(F)c4)ncnc32)[C@H](O)[C@@H]1O)C(C)C | > 50 |  |  | 
23 | CC(C)N(CCCNC(=O)Nc1ccc(C(F)(F)F)cc1)C[C@H]1O[C@@H](n2cnc3c(NCc4cccc(F)c4)ncnc32)[C@H](O)[C@@H]1O | 6.46 | 20.3 | 3.14 | Ratio IC50 (Zika virus [4]): 5 - 7.7
24 | CC(C)N(CCCNC(=O)Nc1ccc(C(C)(C)C)cc1)C[C@H]1O[C@@H](n2cnc3c(NCc4cccc(Cl)c4)ncnc32)[C@H](O)[C@@H]1O |  | 6.73 |  | 
25 | CC(C)NC[C@H]1O[C@@H](n2cnc3c(NCc4cccc(F)c4)ncnc32)[C@H](O)[C@@H]1O | 30 | > 200 | > 6.67 | 
26 | CC(C)N(CCCO)C[C@H]1O[C@@H](n2cnc3c(NCc4cccc(F)c4)ncnc32)[C@H](O)[C@@H]1O | > 50 |  |  | 
27 | CC(C)N(CCCNC(=O)Nc1ccc(C(C)(C)C)cc1)C[C@H]1O[C@@H](n2cnc3c(NCc4cccc(F)c4)ncnc32)[C@H](O)[C@@H]1O | 6.65 | 18.7 | 2.81 | Ratio IC50 (Zika virus [4]): 5 - 7.7
